{"data": "Results collected from several papers", "matrix": "plasma", "note": "Compare with care: the assays were run in different laboratories."}
{"Structure (SMILES)": "COc1ncccc1-c1cnn2ccc(N3CCN(C(=O)OC(C)C)CC3)nc12", "species": "rat", "route": "oral", "dose": "10 mg/kg", "bioavailability [%]": 50}
{"Structure (SMILES)": "C#Cc1ccc2c(c1)C(c1ccccn1)=NCc1c(-c3cnco3)ncn1-2", "species": "male Sprague-Dawley rat", "route": "intraperitoneal", "dose": "10 mg/kg", "bioavailability [%]": 69}
{"Structure (SMILES)": "Cc1cnc(N2CC3(CCOCC3)C2)c(C(=O)Nc2ccc(C(=O)N3CCc4cc(C(=O)Nc5c(C)cccc5F)sc4-c4ccccc43)cc2)c1", "species": "rat", "route": "inhaled", "dose": "2.7 mg/kg", "setting": "single dose", "bioavailability [%]": "< 3"}
{"Structure (SMILES)": "N=c1c2c(-c3ccccc3)c(-c3ccccc3)n(Cc3ccccc3)c2ncn1[C@H]1CC[C@H](O)CC1", "species": "male Sprague-Dawley rat", "route": "oral", "dose": "2 mg/kg", "setting": "single dose", "bioavailability [%]": "> 80"}
{"Structure (SMILES)": "Cl.Cl.O=C(CCN1CCCCC1)c1ccc(-c2ccc(C(=O)CCN3CCCCC3)cc2)cc1", "species": "Sprague-Dawley rat", "route": "oral", "dose": "100 mg/kg", "bioavailability [%]": 24.2}
{"Structure (SMILES)": "CN(C)C(=O)Oc1cc(OC(=O)N(C)C)cc(-c2cc3ccc(O)cc3o2)c1", "species": "male rat", "route": "oral", "dose": "5 mg/kg", "bioavailability [%]": 3.01}
{"Structure (SMILES)": "O=C([O-])C(=O)[O-].[NH-][C@@H]1CCCC[C@H]1[NH-].[Pt+4] (relative stereo)", "species": "rat", "route": "intravenous", "dose": "5 mg/kg", "bioavailability [%]": 100}
{"Structure (SMILES)": "O=C(Nc1cccnn1)N1CCN([C@@H]2CCOc3cc(C(F)(F)F)ccc32)CC1", "species": "male Sprague-Dawley rat", "route": "oral", "dose": "0.3 mg/kg", "bioavailability [%]": 41}
{"Structure (SMILES)": "Cn1cnc(Cn2c(=O)[nH]/c(=N\\c3cc4cn(C)nc4cc3Cl)n(Cc3cc(F)c(F)cc3F)c2=O)n1", "species": "male Sprague-Dawley rat", "route": "oral", "dose": "25 mg/kg", "bioavailability [%]": 129}
{"Structure (SMILES)": "CS(=O)(=O)Nc1ccc(-c2ccnc(Nc3ccc(-n4ccnn4)cc3)n2)cc1", "species": "Sprague-Dawley rat", "route": "oral", "dose": "2 mg/kg", "bioavailability [%]": 5}
{"Structure (SMILES)": "[2H]C([2H])(c1cc(F)c(F)cc1F)n1c(=O)n(Cc2ncn(C)n2)c(=O)[nH]/c1=N\\c1cc2cn(C)nc2cc1Cl", "species": "male Sprague-Dawley rat", "route": "oral", "dose": "25 mg/kg", "bioavailability [%]": 117}
{"Structure (SMILES)": "CCC[C@@](N)(CO)CCc1ccc(OCCCCCC(C)C)cc1", "species": "rat", "route": "oral", "dose": "30 mg/kg", "bioavailability [%]": 35}
{"Structure (SMILES)": "Cc1ncc(C)n2nc(/C=C/c3nc(N4CCCC4)cc(N4CCOCC4)n3)nc12", "species": "male Sprague-Dawley rat", "route": "oral", "dose": "0.3 mg/kg", "bioavailability [%]": 33}
